Shown are actives, neighbours in structure and some others; about 4.6% of the full set was active somewhere.
GPR7 antag = GPR7 receptor antagonists, primary screen, cell-based, fluorescence, single concentration | actives 1.1% (n = 290,000) | inhibition, % at 4.4 µM | GPR7-expressing cells, fluorescence antagonist assay | AID 1861, 2009; in the data active means inhibition above about 16%, passing the limit was not always enough;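 further: cells stimulated with the agonist NPW; 0% = agonist with vehicle and 100% = vehicle without agonist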
OX1R antag-1 = antagonists of human orexin 1 receptor (OX1R); Orexin/Hypocretin receptor type 1 (Homo sapiens), O43613; OX1R-expressing cells, FRET antagonist read-out; inhibition, % at 6.6 µM; actives 1.8% (n = 330,000); in the data active means inhibition mostly above about 38%, no sharp cut-off; inactive means mostly below about 40%;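 further: 0% = agonist challenge alone and 100% = reference antagonist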
TAAR1 agonist = human TAAR1 agonists, primary screen, Fluo-8 calcium fluorescence, CHO RD-HGA16 cells; activation, % at 3 µM; Trace amine-associated receptor 1 (Homo sapiens), Q96RJ0; actives 0.99% (n = 360,000); vehicle wells 0%, saturating PEA agonist 100%;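 active means activation above the mean activation of all test compounds in the run plus 3 SD, cut at about 38% in these data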
Target sequence (Q96RJ0 whole entry, looked up): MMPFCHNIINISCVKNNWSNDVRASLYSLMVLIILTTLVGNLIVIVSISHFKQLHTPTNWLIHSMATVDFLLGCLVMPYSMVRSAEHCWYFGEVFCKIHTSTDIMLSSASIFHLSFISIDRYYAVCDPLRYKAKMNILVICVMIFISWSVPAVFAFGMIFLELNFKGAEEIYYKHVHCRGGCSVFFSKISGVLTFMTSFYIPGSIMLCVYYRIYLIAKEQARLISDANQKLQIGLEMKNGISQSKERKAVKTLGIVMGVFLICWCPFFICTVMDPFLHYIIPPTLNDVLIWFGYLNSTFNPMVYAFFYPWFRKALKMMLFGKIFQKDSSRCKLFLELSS
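Test system: RD-HGA16 (CHO) cells co-expressing Gα16 and hTAAR1 / Benchmarks: DMSO vehicle as 0%, PEA at EC100 as 100% / Repeats: no replicates (n 1) / Measure: % activation from peak over basal fluorescence ratio, DMSO-to-PEA scaled / Timing: 17-24 h plating, Fluo-8 75 min 37 °C, 30 min RT / Technique: kinetic Fluo-8 calcium fluorescence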
OX1R antag-2 = OX1R (HCRTR1) antagonists, primary screen, fluorescence, CHO/OX1R cells, Fluo-8 calcium, orexin A. Orexin/Hypocretin receptor type 1 (Homo sapiens), O43613. Fluo-8 calcium fluorescence. inhibition, % at 5 µM. actives 0.43% (n = 330,000). AID 434989, 2010;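 active means inhibition above its plate's threshold, mean inhibition of all tested compounds on the plate plus 3 SD, cut at about 37% in these data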;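 further: 0% = orexin A challenge wells and 100% = SB-334867-A antagonist wells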
CHO parental Ca = ATP-evoked calcium signal inhibitors, parental CHO, primary screen, counter-screen for OX1R antagonist project, cell-based, fluorescence, Fluo-8 calcium dye; AID 463079, 2010; parental CHO-K1, ATP-induced calcium, Fluo-8 fluorescence; inhibition, % at 5.6 µM; actives 0.63% (n = 330,000);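 active means inhibition above that plate's mean sample inhibition plus 3 SD, cut at about 26% in these data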;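 further: 0% = ATP-challenged DMSO wells and 100% = DMSO wells without ATP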
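Test system: untransfected parental CHO cell line. Compound: one dose, 5.6 µM nominal. Detection: intracellular calcium via Fluo-8 no-wash fluorescent dye. Measure: % inhibition. Benchmarks: ATP-challenged DMSO wells low, unchallenged DMSO wells high.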
TAAR1 antag = human TAAR1 antagonists, primary screen, Fluo-8 calcium fluorescence, CHO RD-HGA16 cells. inhibition, % at 3 µM. Trace amine-associated receptor 1 (Homo sapiens), Q96RJ0. actives 1.5% (n = 360,000). AID 624466, 2012. antagonist;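 active means inhibition above a per-plate cutoff, the mean inhibition of test compounds on that plate plus 3 SD, cut at about 49% in these data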;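 further: 0% = DMSO plus EC80 beta-PEA response and 100% = DMSO alone without agonist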
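System: RD-HGA16 CHO cells with stable hTAAR1 and Gα16 | Probe or stimulus: EC80 β-phenethylamine stimulus | Dosing: 3 µM, single point | Times: Dye loading 75 min at 37 °C, then 30 min room temperature | Measured by: Fluo-8 calcium-sensitive fluorescence | Read-out basis: % inhibition of agonist calcium response | Replicates: n of 1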
GPR7 antag cf = GPR7 receptor antagonists, confirmation, cell-based, fluorescence, single concentration; shares compounds with GPR7 antag; GPR7-expressing cells, calcium fluorescence antagonist mode; inhibition, % at 4.4 µM; actives 52% (n = 2,400); in the data active means inhibition above about 24%;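 further: stimulated with the GPR7 agonist NPW; 0% = agonist plus vehicle and 100% = vehicle alone without agonist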
MCHR1 antagonist = MCHR1 antagonists in cells, counter-screen for GPR7 antagonist project, cell-based, fluorescence, human; MCHR1-expressing cells, fluorescence antagonist assay; shares compounds with GPR7 antag; inhibition, % at 4.4 µM; actives 62% (n = 2,400); AID 2148, 2009; in the data active means inhibition above about 22%;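 further: 0% = vehicle with agonist and 100% = vehicle without agonist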
The depositor's hits bear a star; . = not tested or not shown.

SMILES	GPR7 antag	OX1R antag-1	TAAR1 agonist	OX1R antag-2	CHO parental Ca	TAAR1 antag	GPR7 antag cf	MCHR1 antagonist
COc1ccc(N=C2NN=C(c3ccc4c(c3)OCCO4)CS2)cc1	23.4*	21.4	11.6	-6.6	-4.8	4.6	19.8	16.8
O=C(Cc1ccc(-n2cccc2)cc1)N1CCN(c2ccccc2F)CC1	27.3*	11.8	0.9	-20.5	-23.1	0.0	5.2	8.4
O=[N+]([O-])c1ccc(SN2CCCCC2)c([N+](=O)[O-])c1	.	.	0.9	.	.	0.9	.	.
O=C1C=C(N2CCOCC2)c2cccc3cccc1c23	.	.	11.4	.	.	-0.5	.	.
Cc1cc(NC(=O)CN2C(=O)/C(=C/c3ccc(C(C)C)cc3)SC2=S)no1	.	.	0.6	.	.	-11.1	.	.
COc1ccc(S(=O)(=O)N2CCOC23CCN(S(=O)(=O)c2c(C)cc(C)cc2C)CC3)cc1	.	35.2	0.7	-22.5	-9.2	6.7	.	.
CCc1nnc(NC(=O)c2ccc(Cl)c(S(=O)(=O)N3CCc4ccccc43)c2)s1	10.2	60.5	13.0	-1.1	12.9	19.7	.	.
CSC[C@H]1CN(c2ccccc2)C(=O)[C@@H]1CC(=O)Nc1ccccc1	.	.	0.4	.	.	-3.8	.	.
CCCCNC(=O)C[C@H]1C[C@@]2(C(=O)OC)C(=C[C@H](C(C)(C)C)O[C@@H]2C)N(Cc2ccccc2)C1=O	.	.	-2.1	.	.	-41.8	.	.
Cc1ccccc1Nc1nc(NCc2ccco2)c2ccccc2n1	27.0*	38.4	24.2	10.3	11.0	-40.8	13.8	63.0*
Cc1onc(C(=O)Nc2cccc(C(F)(F)F)c2)c1[N+](=O)[O-]	-7.6	15.9	-0.9	-0.9	2.2	3.2	.	.
O=[N+]([O-])c1ccc(O)c(-c2cc(C(F)(F)F)nc(-c3ccccc3)n2)c1	43.6*	-25.7	11.2	20.7	73.7*	13.8	72.2*	59.6*
CCCNC(=O)c1noc2c1CCc1ccccc1-2	1.9	10.8	-0.6	-15.5	-3.9	9.2	.	.
CCOC(=O)C1(Cc2ccc(OC)cc2)CCN(C(=O)c2cc(C)on2)CC1	25.1*	4.7	2.9	-5.7	-26.4	-6.0	-0.4	3.2
O=C(c1ccc(N2CCCCC2)c([N+](=O)[O-])c1)N1CCN(c2ccccn2)CC1	-14.5	19.8	-1.8	-18.1	-23.1	14.7	.	.
Cc1ccc(C(=O)N/N=C\c2ccc([N+](=O)[O-])o2)cn1	26.2*	70.0*	-0.9	-6.3	-14.5	-6.8	-17.5	-8.6
COc1ccccc1C(=O)Nc1ccc2c(c1)CCCN2C(=O)c1ccccc1	-12.8	3.9	1.8	-4.9	-1.6	25.1	.	.
CCOC(=O)C(C)On1c(-c2ccc(Cl)cc2)nc2ccc([N+](=O)[O-])cc21 (centres undefined)	26.4*	37.2	16.0	9.1	-6.4	40.6	34.5*	51.5*
CSc1ccc2c(c1)N(CCC1CCCCN1C)c1ccccc1S2 (centres undefined)	42.5*	10.8	17.6	12.2	28.3	38.7	76.4*	83.3*
CCOC(=O)C(C)On1c(-c2ccccc2)nc2ccc([N+](=O)[O-])cc21 (centres undefined)	.	19.0	0.7	-22.5	-41.9	12.6	.	10.4
CCCN1C[C@@H](C)[C@@H](OC)CN(C)C(=O)c2ccc(NC(=O)c3cccc(F)c3)cc2OC[C@H]1C	.	.	0.8	.	.	-15.8	.	.
CC(O)(c1cccc(F)c1)c1nc(-c2cnc3ccccc3c2)cs1 (centres undefined)	.	.	1.4	.	.	1.5	.	.

Compound activity deposited in PubChem by The Scripps Research Institute Molecular Screening Center.
